Bioassay records from PubChem.
A selection: hits, their analogues and other compounds. The true share with any hit is near 3.7%.
hERG rescue: shields human hERG channel from block by proarrhythmic agents | activation (rescue from dofetilide block), less the hit threshold, % at 10 µM | 310,000 tested, 0.51% active | CHO-hERG, FluxOR thallium flux, dofetilide IC70 present;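 active means activation above the mean of controls blocked by dofetilide plus 5 SD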;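 further: thallium influx through hERG after potassium depolarization seen as dye fluorescence rise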
KCNQ1 act: potentiates or activates the human KCNQ1 potassium channel; 310,000 tested, 0.35% active; B-score at 10 µM; CHO-K1 KCNQ1, thallium flux FluxOR fluorescence; hits give high values; P51787;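 active means fluorescence ratio B-score, a plate-corrected score, at least three library SD, with initial intensity B-score within 5 SD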
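Assay system: CHO-K1 cells stably expressing KCNQ1. Medium: assay buffer for compound exposure, DMSO matched across wells. Timing: 37 °C overnight plating, 90-min dark dye load, 20-min compound pretreatment. Signal: kinetic FluxOR fluorescence, 10 s baseline plus 110 s post-stimulus.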
Kir21 inh: Kir2.1 (mouse) channel inhibition | P35561 | HEK293-Kir2.1, FluxOR thallium flux fluorescence; hits give low values | B-score at 10 µM | 310,000 tested, 0.85% active;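 active means fluorescence ratio B-score at or below minus 3 SD of library scores, with starting-brightness B-score within 2 SD, cut at about -4.2 in these data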;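 further: channel flux triggered by added potassium and thallium sulfate stimulus; B-score of peak minus minimum fluorescence over baseline after thallium stimulus; more negative B-score means stronger Kir2.1 block with less thallium influx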
KCNQ1 inh: blocks the human KCNQ1 potassium channel. AID 2642. 310,000 tested, 1.3% active. B-score at 10 µM. CHO-K1 KCNQ1, FluxOR thallium flux fluorescence; hits give high values. P51787;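 active means compounds whose thallium flux B-score, printed positive for inhibition, exceeds three library SD while starting fluorescence stays within three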;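 further: channel opened by potassium depolarization with thallium stimulus after 20 min compound exposure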
KCNK9 block: human KCNK9 channel inhibition; B-score at 10 µM; Q9NPC2; 310,000 tested, 1.2% active; AID 488922; HEK293 KCNK9, FluxOR thallium flux fluorescence; hits give low values;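 active means ratio B-score over 3 SD below the library mean, with starting fluorescence within 5 SD of its mean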;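 further: negative B-score means less thallium flux so channel inhibition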
KCNK3 inh: human KCNK3 channel inhibition, primary screen | CHO-KCNK3 thallium flux, FluxOR fluorescence; hits give low values | O14649 | 340,000 tested, 0.84% active | AID 602410 | B-score at 10 µM;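 active means B-score under library mean minus 4 SD, starting fluorescence ratio at most library mean plus 5 SD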;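 further: more negative B-score means stronger inhibition of thallium flux through KCNK3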
Target sequence (O14649 whole entry, looked up): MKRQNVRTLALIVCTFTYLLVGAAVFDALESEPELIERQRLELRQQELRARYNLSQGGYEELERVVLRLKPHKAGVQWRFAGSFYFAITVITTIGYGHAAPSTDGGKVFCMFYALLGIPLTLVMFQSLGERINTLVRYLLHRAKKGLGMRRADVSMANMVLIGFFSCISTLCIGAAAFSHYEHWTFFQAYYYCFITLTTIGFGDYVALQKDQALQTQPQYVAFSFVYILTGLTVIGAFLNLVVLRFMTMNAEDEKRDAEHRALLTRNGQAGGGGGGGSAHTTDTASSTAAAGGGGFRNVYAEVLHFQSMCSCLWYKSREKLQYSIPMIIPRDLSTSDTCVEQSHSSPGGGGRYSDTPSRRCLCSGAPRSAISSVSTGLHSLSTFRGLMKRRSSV
KCNK9 block conf: confirmation of human KCNK9 potassium channel inhibitors. shares compounds with KCNK9 block. HEK293 KCNK9 cells, FluxOR thallium flux fluorescence. inhibition, % at 10 µM. 4,900 tested, 43% active. AID 492992;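 active means thallium signal inhibited by more than 5 SD of the compound-free buffer control wells, on both duplicate plates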;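 further: 0% = assay buffer control wells without compound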
Kir21 sel: mouse Kir2.1 off-target activity of KCNK9 modulators. shares compounds with KCNK9 block. Kir2.1 cells, FluxOR thallium flux fluorescence. inhibition, % at 10 µM. 4,900 tested, 4% active;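 active means thallium signal drop more than 5 SD beyond the mean of the no-compound control wells, seen in both duplicate plates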;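 further: signal is fluorescence rise after thallium addition divided by baseline fluorescence; plate controls were assay buffer only for no effect and full block by chlorpromazine control for full effect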
HEK293 Tl ctr: second counter-screen for KCNK9 modulators: effect in non-induced cells; shares compounds with KCNK9 block; non-induced KCNK9-HEK293, FluxOR thallium flux; inhibition, % at 10 µM; 4,900 tested, 40% active;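 active means thallium signal drop beyond 5 SD of the untreated control mean, on both duplicate plates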;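 further: plate controls were buffer only IC0 wells for no effect and SID17386958 at its maximal inhibitory level for full effect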
* = called active by the depositor; i = inactive; nt = no result shown; ! = repeats disagree.

SMILES	hERG rescue	KCNQ1 act	Kir21 inh	KCNQ1 inh	KCNK9 block	KCNK3 inh	KCNK9 block conf	Kir21 sel	HEK293 Tl ctr
Cc1ccccc1C(C)NS(=O)(=O)c1ccc2c(c1)OCCO2 (stereo not drawn)	nt	nt	nt	nt	nt	i	nt	nt	nt
CCCN1Cc2cccc(C(=O)Nc3ccc(C)cc3)c2C1=O	-11	i	-2	i	i	i	nt	nt	nt
CCCCOn1c(C)c(C(=O)OCC)c2c3nonc3ccc21	-11	i	0.55	i	-8.4*	i	33%*	i	32%*
Cc1ccc(/C=N/NC(=O)c2ccccc2OCc2cccc(Br)c2)o1	-11	i	-1.3	i	-10*	i	30%*	i	i
COc1cccc(CNC(=O)c2cccc(NC(=O)C3=C(C)OCCS3)c2)c1	-13	i	1.5	i	-8.9*	i	50%*	i	i
Cc1ccc(-n2nc3c(c2NC(=O)c2cccs2)CS(=O)(=O)C3)c(C)c1	-5	i	1.1	i	i	i	nt	nt	nt
CCn1cnc2c1c(=O)n(Cc1nnc3n1-c1ccccc1SC3)c(=O)n2Cc1ccccc1	-5	i	-0.72	i	i	i	i	i	i
CC(C)(C)c1ccc(Cn2cnc(-c3ccc([N+](=O)[O-])cc3)c2)cc1	-8	i	-0.81	i	i	i	i	i	i
COc1ccc(C)cc1NC(=O)C(OC(=O)CNC(=O)c1ccc(Br)cc1)c1ccccc1 (stereo not drawn)	-7	i	1.1	i	-10*	i	36%*	i	38%*
CC(=O)N1N=C(c2ccc(Cl)cc2)OC1c1ccc(C(C)C)cc1 (stereo not drawn)	-6	i	2.3	6*	i	i	i	i	27%*
COc1cc2ncnc(N[C@H](C)c3ccccc3)c2cc1OC	-8	i	1	i	i	i	nt	nt	nt
COc1cccc(NC(=O)CN(C)C(=O)c2ccc(-n3cncn3)c([N+](=O)[O-])c2)c1	nt	nt	nt	nt	nt	i	nt	nt	nt
COc1cc(C(F)(F)F)ccc1C(=O)NCCc1ccco1	-3	i	-0.56	i	i	i	nt	nt	nt
CCOc1ccc(C(=O)Nc2cc(NC(=O)c3ccc(OCC)c(Cl)c3)cc(C(=O)O)c2)cc1Cl	-10	i	0.28	i	i	i	i	i	i
NS(=O)(=O)c1cccc(NC(=O)COC(=O)c2ccccc2SCC(=O)N2CCCC2)c1	nt	nt	nt	nt	nt	i	nt	nt	nt
CN(C)c1nnnn1Cc1ccccc1	-4	i	1.4	i	i	i	nt	nt	nt
Cc1cc(NS(=O)(=O)c2ccc(NC(=O)COc3ccc(C#N)cc3)cc2)nc(C)n1	nt	nt	nt	nt	nt	i	nt	nt	nt
O=S(=O)(Nc1cccnc1Cl)c1ccc(-c2ccccc2)cc1	-8	i	-1.2	i	i	i	nt	nt	nt
CCOC(=O)c1c(Cc2cccc(Cl)c2)c[nH]c1C	-22	i	-3.4	6*	-10*	i	68%*	i	28%*
O=c1c2c(ncn2C2CCCC2)n(Cc2ccccc2)c(=O)n1CCOc1ccc(Br)cc1	-9	i	-0.13	i	i	i	i	i	i
CC1CCC(NC(=O)C(C)N2C(=O)C3CCCCC3C2=O)CC1 (stereo not drawn)	nt	nt	nt	nt	nt	i	nt	nt	nt
O=C1CC(N2CCC(c3nc4ccccc4o3)CC2)C(=O)N1c1cc(Cl)cc(Cl)c1 (stereo not drawn)	-6	i	1	8*	-8.6*	i	43%*	i	i
O=C(N/N=C/c1ccccn1)c1cc(-c2ccc(Cl)cc2)nc2ccccc12	-11	i	-0.24	i	i	i	nt	nt	nt
COc1ccc(OC)c(NC(=O)C(Sc2ccccc2)c2ccccc2)c1 (stereo not drawn)	-8	i	-1.5	i	-11*	i	58%*	i	46%*
Cc1sc2nc(CSc3ccccc3)nc(N3CCOCC3)c2c1C	-12	i	-2.3	i	i	i	i	i	32%*
SMILES	hERG rescue	KCNQ1 act	Kir21 inh	KCNQ1 inh	KCNK9 block	KCNK3 inh	KCNK9 block conf	Kir21 sel	HEK293 Tl ctr
CCN(C(=O)COC(=O)c1ccc2c(c1)OCO2)c1c(N)n(Cc2ccccc2)c(=O)[nH]c1=O	nt	nt	nt	nt	nt	i	nt	nt	nt
O=C(Nc1cccc(-c2csc(-c3ccccc3)n2)c1)c1cccs1	-6	i	1.5	i	-12*	i	45%*	i	i
CSCC(=O)Nc1ccc(F)c(Cl)c1	-7	i	2	i	i	i	i	i	i
CCOc1ccc(N(C)S(=O)(=O)c2ccc(-c3cc(C)no3)s2)cc1	-6	i	0.65	i	i	i	nt	nt	nt
COc1ccc(-c2[nH]ncc2/C=C(/C#N)C(=O)NC2CCCCCC2)cc1	-9	i	0.97	i	i	i	i	i	i
CCOc1ccc(NS(=O)(=O)c2ccc(C(=O)N(C)Cc3cccc(OC)c3OC)cc2)cc1	-12	i	1.1	i	i	i	i	i	i
COc1ccc2c(c1)/C(=N/OC(=O)c1cccs1)CCC2	-12	i	-0.69	i	-12*	i	i	i	i
Cc1ccc(S(=O)(=O)NC(=O)c2ccc(-c3ccc(C)c4ccccc34)o2)cc1	-19	i	0.46	i	i	i	i	i	i
COc1ccc2cc(C(=O)C3CCCN(C(=O)c4cccnc4)C3)ccc2c1 (stereo not drawn)	-11	i	1.4	i	i	i	nt	nt	nt
Cc1ccccc1OCC(=O)N1N=C(C(F)(F)F)CC1(O)C(C)(C)C (stereo not drawn)	-11	i	-0.1	i	i	i	nt	nt	nt
Cc1ccc(CN(C(=O)c2csnn2)C(C(=O)NC2CCCC2)c2cccnc2)cc1 (stereo not drawn)	-9	i	-0.31	i	i	i	nt	nt	nt
CCOC(=O)C1CCCN(C(=O)c2ccc3ncsc3c2)C1 (stereo not drawn)	nt	nt	nt	nt	nt	i	nt	nt	nt
